Activity calls are given as the source filed them.
Assays:
[1] = target: T1, Phospholipase D1 (Homo sapiens) (UniProt Q13393); assay: Inhibition of PLD1 (unknown origin) overexpressed in human A549 cells; format: cell-based
T1 sequence (whole entry): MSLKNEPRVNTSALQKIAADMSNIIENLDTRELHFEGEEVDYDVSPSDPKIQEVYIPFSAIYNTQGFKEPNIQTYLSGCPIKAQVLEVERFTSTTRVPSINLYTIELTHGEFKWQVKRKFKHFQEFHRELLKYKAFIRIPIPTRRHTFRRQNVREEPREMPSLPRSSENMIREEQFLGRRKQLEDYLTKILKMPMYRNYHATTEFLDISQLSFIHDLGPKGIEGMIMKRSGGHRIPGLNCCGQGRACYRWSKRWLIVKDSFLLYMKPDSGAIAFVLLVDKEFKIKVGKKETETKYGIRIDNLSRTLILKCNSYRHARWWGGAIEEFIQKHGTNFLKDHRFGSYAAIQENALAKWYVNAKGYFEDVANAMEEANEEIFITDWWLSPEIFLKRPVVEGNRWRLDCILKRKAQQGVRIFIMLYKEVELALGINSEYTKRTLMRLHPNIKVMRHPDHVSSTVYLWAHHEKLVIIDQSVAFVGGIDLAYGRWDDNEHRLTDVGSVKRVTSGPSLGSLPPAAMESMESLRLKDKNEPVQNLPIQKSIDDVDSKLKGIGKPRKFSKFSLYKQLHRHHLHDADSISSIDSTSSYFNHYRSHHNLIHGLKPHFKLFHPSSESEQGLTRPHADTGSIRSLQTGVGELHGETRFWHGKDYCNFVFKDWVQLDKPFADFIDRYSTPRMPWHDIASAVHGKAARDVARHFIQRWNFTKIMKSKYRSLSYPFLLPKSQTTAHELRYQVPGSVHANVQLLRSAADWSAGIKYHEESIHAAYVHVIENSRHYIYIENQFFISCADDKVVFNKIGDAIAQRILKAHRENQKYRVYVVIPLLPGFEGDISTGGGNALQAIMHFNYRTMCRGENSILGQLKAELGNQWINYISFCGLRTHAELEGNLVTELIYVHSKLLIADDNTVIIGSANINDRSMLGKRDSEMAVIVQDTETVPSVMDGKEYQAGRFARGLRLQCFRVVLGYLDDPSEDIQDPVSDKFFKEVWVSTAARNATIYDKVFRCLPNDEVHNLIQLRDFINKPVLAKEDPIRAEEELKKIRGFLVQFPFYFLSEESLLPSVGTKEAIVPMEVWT
Outline: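 A549 cells transfected with wild-type PLD1, PLD1 mutants (L425A, F614A, F789A) or PLD2, then compound-treated. PLD activity measured as [3H]phosphatidylbutanol formed in the presence of 1-butanol after [3H]myristic acid labeling, expressed as % of total lipid cpm. At least three independent experiments.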

[2] = target: T1, Phospholipase D1 (Homo sapiens); assay: Inhibition of wild type PLD1 (unknown origin) overexpressed in human A549 cells; format: cell-based
Outline: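 A549 cells transfected with wild-type PLD1, labeled with [3H] myristic acid; PLD activity as [3H] phosphatidylbutanol formed by transphosphatidylation with 1-butanol, expressed as percent of total lipid cpm in PtdBut; alternatively, cells treated 1 h and read by Amplex Red kit (ex 540/em 590 nm); at least three independent experiments.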

[3] = test system: A549; assay: Induction of apoptosis in human A549 cells by annexin V and PI staining based flow cytometry analysis; format: functional, cell-based
[4] = test system: A549; assay: Enhancement of macrophage induced phagocytosis in CFSE labelled human A549 cells assessed as increase on CD11b+CFSE macrophage […] at 5 to 20 uM incubated for 48 hrs by flow cytometric analysis; format: functional, cell-based; conditions: dose 5-20 µM
Outline: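 A549 cells treated 48 h in RPMI/10% FBS, then labeled with 1 μM CFSE. Co-cultured 1:1 (5 × 10^5 each) with PMA-differentiated THP-1 macrophages in serum-free RPMI for 2 h. After Fc block, stained with PerCP-Cy5.5 anti-CD11b for 20 min at 4 °C. CD11b+CFSE+ fraction measured by flow cytometry.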

[5] = test system: Lewis lung carcinoma cell line; assay: Antitumor activity against mouse Lewis lung carcinoma cell line allografted in male C57BL/6 mouse model assessed as recovery of spleen size at 10 mg/kg, po measured every other day for 3 weeks; format: functional, organism-based
Outline: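 Syngeneic model: 6-week-old male C57BL/6 mice given 3 × 10^5 LLC cells in 50 μL PBS subcutaneously in the flank. At day 7, mice were randomized to vehicle PO daily or 10 mg/kg PO every other day for 3 weeks. Caliper volume was taken every 2 days as ([…])/2, with tumor weight at end. Spleen size and weight were recorded. Ki67 and cleaved caspase-3 were scored by IHC (DAB, hematoxylin).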

[6] = target: T2, Phospholipase D1 (Mus musculus) (UniProt Q9Z280); assay: In vivo inhibition of PLD1 in male C57BL/6 mouse allografted with mouse Lewis lung carcinoma cell line assessed as reduction in PD-L1 expression at 10 mg/kg, po by immunofluorescence analysis; format: functional, organism-based
T2 sequence (whole entry): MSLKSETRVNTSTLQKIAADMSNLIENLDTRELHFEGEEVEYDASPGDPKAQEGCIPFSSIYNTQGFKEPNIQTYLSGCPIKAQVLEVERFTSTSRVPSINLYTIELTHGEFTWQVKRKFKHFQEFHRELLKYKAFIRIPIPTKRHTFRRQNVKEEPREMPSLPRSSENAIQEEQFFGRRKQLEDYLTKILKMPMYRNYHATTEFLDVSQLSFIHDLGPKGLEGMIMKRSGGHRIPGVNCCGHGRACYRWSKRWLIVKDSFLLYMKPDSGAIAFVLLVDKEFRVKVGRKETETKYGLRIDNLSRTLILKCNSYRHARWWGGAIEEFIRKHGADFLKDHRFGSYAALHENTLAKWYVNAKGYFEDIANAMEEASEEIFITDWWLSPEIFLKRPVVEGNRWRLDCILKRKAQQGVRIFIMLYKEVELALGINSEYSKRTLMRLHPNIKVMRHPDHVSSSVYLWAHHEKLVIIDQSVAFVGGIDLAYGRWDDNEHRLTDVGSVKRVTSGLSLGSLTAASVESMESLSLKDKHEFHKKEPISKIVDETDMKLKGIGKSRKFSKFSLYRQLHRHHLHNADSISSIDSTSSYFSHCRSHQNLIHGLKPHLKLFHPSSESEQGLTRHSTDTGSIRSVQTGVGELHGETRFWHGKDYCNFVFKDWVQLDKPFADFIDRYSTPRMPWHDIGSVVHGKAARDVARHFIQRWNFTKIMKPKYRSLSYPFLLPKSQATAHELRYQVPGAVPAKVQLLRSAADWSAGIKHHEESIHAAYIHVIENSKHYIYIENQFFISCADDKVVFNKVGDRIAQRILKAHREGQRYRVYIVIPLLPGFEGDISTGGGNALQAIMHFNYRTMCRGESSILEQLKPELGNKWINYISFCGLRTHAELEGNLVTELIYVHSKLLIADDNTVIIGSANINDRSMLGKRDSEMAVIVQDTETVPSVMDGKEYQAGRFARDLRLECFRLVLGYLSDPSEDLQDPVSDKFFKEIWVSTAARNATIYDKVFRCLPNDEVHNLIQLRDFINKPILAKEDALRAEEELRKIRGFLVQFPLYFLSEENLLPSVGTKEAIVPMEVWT

O=C(CCc1c[nH]c2ccccc12)Nc1cc(C(F)(F)F)cc(C(F)(F)F)c1
active: inhibition [1] | inhibition [2] | Activity [3] | Activity [4] | Activity [5] | inhibition [6]
